Measured values reported in paper PMC4427609 (Drug Design, Development and Therapy, 2015).
Like-named read-outs stand apart in the source and are kept apart here.

Assays:
Assay type in all cases: in vivo, rat
Sprague-Dawley rats [1] = settings: third day post STZ, mean ± SEM, n=10; for ALP (alkaline phosphatase) / ALT (alanine aminotransferase) / AST (aspartate aminotransferase) / Albumin / Creatinine / GGT (gamma-glutamyl transferase) / Urea: serum
In short: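 Male SD rats got blank injections (no STZ), one STZ dose, or two STZ doses over 2 days. STZ was freshly dissolved in 0.1 M citrate buffer pH 4.5 and given at 80 mg/kg ip. On day 3 rats were fasted for 18 h with water ad libitum. They were then staged by glucose: Stage 0 <200, Stage 1 200–450, Stage 2 451–750 mg/dL.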

Sprague-Dawley rats [2] = experiment: Histopathology of liver, kidney and pancreas of STZ-induced diabetic rats; settings: hematoxylin and eosin, light microscope
In short: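 Diabetes was induced in male SD rats with freshly dissolved STZ (0.1 M citrate, pH 4.5), 80 mg/kg ip, two doses over 2 days; diabetic meant fasting glucose >200 mg/dL. Liver, kidney and pancreas from diabetic and nondiabetic rats were taken immediately after sacrifice and fixed in 10% phosphate-buffered formalin. Tissue was paraffin-embedded, cut at 5 μm, H&E-stained and examined by light microscopy.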

[3] = Serum insulin pharmacokinetics in STZ diabetic and nondiabetic rats; settings: insulin 4 IU/kg subcutaneously; result in words
[4] = system: STZ diabetic and nondiabetic rats; experiment: Effect of insulin dose on STZ diabetic and nondiabetic rats; settings: insulin 6 IU/kg subcutaneously, 2 hours, mean ± SEM, n=10
[5] = Stage 1 diabetic rats (200–450 mg/dL)
[6] = Stage 2 diabetic rats (451–750 mg/dL)

Question: Which results are given for CN(N=O)C(=O)N[C@H]1C(O)O[C@H](CO)[C@@H](O)[C@@H]1O (mixture of isomers) [STZ, streptozotocin]?
Answer: Glucose (heart) (Sprague-Dawley rats [1]; [5]): 439 ± 20.9 mg/dL; Glucose (heart) (Sprague-Dawley rats [1]; [6]): 668 ± 34.5 mg/dL; ALP (alkaline phosphatase) (Sprague-Dawley rats [1]; [5]): 247±47.5 IU/L; ALT (alanine aminotransferase) (Sprague-Dawley rats [1]; [5]): 88±18.8 IU/L; AST (aspartate aminotransferase) (Sprague-Dawley rats [1]; [5]): 131.4±23.1 IU/L; Albumin (Sprague-Dawley rats [1]; [5]): 4.5 ± 0.3 g/dL; Creatinine (Sprague-Dawley rats [1]; [5]): 1.1 ± 0.3 mg/dL; GGT (gamma-glutamyl transferase) (Sprague-Dawley rats [1]; [5]): 3.4±0.8 IU/L; Urea (Sprague-Dawley rats [1]; [5]): 70.7 ± 10.2 mg/dL; ALP (alkaline phosphatase) (Sprague-Dawley rats [1]; [6]): 322.7±25.5 IU/L; ALT (alanine aminotransferase) (Sprague-Dawley rats [1]; [6]): 80.1±8.1 IU/L; AST (aspartate aminotransferase) (Sprague-Dawley rats [1]; [6]): 151.8±22.9 IU/L; Albumin (Sprague-Dawley rats [1]; [6]): 4.9 ± 0.2 g/dL; Creatinine (Sprague-Dawley rats [1]; [6]): 1.6 ± 0.2 mg/dL; GGT (gamma-glutamyl transferase) (Sprague-Dawley rats [1]; [6]): 9.5±4.1 IU/L; Urea (Sprague-Dawley rats [1]; [6]): 148.8 ± 9.3 mg/dL; Histology of kidney sections (Sprague-Dawley rats [2]): tubular atrophy and increased vacuolization of renal tubular epithelial cells; Histology of liver sections (Sprague-Dawley rats [2]): clear diffused hepatic steatosis

Question: Which results are given for “insulin: Recombinant human (rh) insulin powder from Biocon, dissolved in Tris buffer (pH 7), injected subcutaneously”?
Answer: AUC of diabetic rats compared to nondiabetic rats [3]: doubled; minimum percentage of glucose level ([4]; STZ diabetic rats): 13.4%±1%; minimum percentage of glucose level ([4]; nondiabetic rats): 40.7%±4%
